Each structure is given as a SMILES string.

System in one assay: not listed separately
As to the kind of experiment: Insulin-like activity in albino CD rat fat cells assessed as stimulation of oxidation of [14C]glucose to 14CO2 at 750 ug/ml after 2 hrs by scintillation counting analysis relative to insulin.
Settings: not given
Format: functional.
In the case of `Nc1ccc(O[C@H]2O[C@H](CO)[C@@H](O)[C@H](O)[C@@H]2O)cc1`, the Activity is reported as 23.9%.

The subject of a further assay is Rattus norvegicus. As to the kind of experiment: In vivo insulin-like activity in rat omental adipose tissue assessed as stimulation of lipogenesis by measuring conversion of [14C]glucose to [14C]lipids at 500 mg/kg, ip after 2 hrs. Format: functional. Particulars: route intraperitoneal. A digest of the protocol: (§1)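 Overnight-fasted female rats (140–150 g) given one ip injection of saccharide neutralized to pH 7.5 with 0.1 N HCl, together with [14C]glucose (2 μCi/rat), in physiological saline. Controls received the same solution without saccharide or insulin; insulin reference was 200 mU/kg. After 2 h, 14C incorporated per gram of tissue was measured: diaphragm glycogen and omental adipose total lipids. Mean of five animals, % above control.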
In the case of `NCCCCCCS[C@@H]1O[C@H](CO)[C@@H](O)[C@H](O)[C@@H]1O`, the Activity was 86%.

The subject of another assay is Rattus norvegicus. The assay is described as follows: In vivo insulin-like activity in rat diaphragm muscle assessed as stimulation of glycogenolysis by measuring conversion of [14C]glucose to [14C]glycogen at 500 mg/kg, ip after 2 hrs. Particulars: route intraperitoneal, in the assay text read “glycogenesis” for “glycogenolysis”. Format: functional. Summed up: as §1
Take `NCCCCCCS[C@@H]1O[C@H](CO)[C@@H](O)[C@H](O)[C@@H]1O`: the Activity came out at 74%.

System in the next assay: not listed separately
As to the kind of experiment: Insulin-like activity in albino CD rat fat cells assessed as stimulation of oxidation of [14C]glucose to 14CO2 at 50 ug/ml after 2 hrs by scintillation counting analysis relative to insulin. Format: functional.
Settings: not given
Take `NCCCCCCS[C@H]1O[C@H](CO)[C@H](O)[C@H](O)[C@@H]1O`: the Activity came out at 109.9%.

Regarding `NCCCCCCSC1O[C@H]([C@H](O)CO)[C@H](O)[C@@H]1O` (some centres not stated), the Activity was 93.6%.

Consider `CNC(=O)NC[C@H]1O[C@@H](SCCCCCCN)[C@@H](O)[C@@H](O)[C@@H]1O`, for which the Activity is given as 129%.

As to `NCCCCCCS[C@H]1O[C@H](CO)[C@@H](O)[C@H](O)[C@@H]1O`, the Activity is reported as 132.4%.

Turning to `NCCCCCCS[C@@H]1O[C@H](CO)[C@@H](O)[C@H](O)[C@@H]1O`, the Activity was determined as 109.7%.

Regarding `NCCCCCCSC[C@@H](O)[C@@H](O)[C@H](O)[C@H](O)CO`, the Activity is given as 0%.

System in a further assay: not listed separately
The assay is described as follows: Insulin-like activity in albino CD rat fat cells assessed as stimulation of oxidation of [14C]glucose to 14CO2 at 100 ug/ml after 2 hrs by scintillation counting analysis relative to insulin.
Settings: not given
Format: functional.
Regarding `NCCCCCS[C@H]1O[C@H](CO)[C@@H](O)[C@H](O)[C@@H]1O`, the Activity stood at 6.1%.

Turning to `NCCCCCCS[C@@H]1O[C@H](CO)[C@H](O)[C@H](O)[C@H]1O`, the Activity came to 68.8%.

`NCCCCCCCCS[C@H]1O[C@H](CO)[C@@H](O)[C@H](O)[C@@H]1O`: the Activity came out at 0%.

For the compound `NCCCCCCC(=O)N[C@@H]1O[C@H](CO)[C@@H](O)[C@H](O)[C@@H]1O`, the Activity turned out to be 20.5%.

As for `NC[C@H]1O[C@H](CO)[C@@H](O)[C@H](O)[C@@H]1O`, the Activity stood at 0%.

With `NCCCCCCS`, the Activity amounted to 15.5%.

For `NCCS[C@H]1O[C@H](CO)[C@@H](O)[C@H](O)[C@@H]1O`, the Activity is 0%.

With `C[C@H]1O[C@H](SCCCCCCN)[C@@H](O)[C@@H](O)[C@@H]1O`, the Activity amounted to 0%.

Turning to `COC[C@H]1O[C@H](SCCCCCCN)[C@@H](O)[C@@H](O)[C@@H]1O`, the Activity is on record as 37.5%.

Turning to `NCCCCCCS[C@H]1O[C@H](CO[C@H]2O[C@H](CO)[C@@H](O)[C@H](O)[C@@H]2O)[C@@H](O)[C@H](O)[C@@H]1O`, the Activity is listed as 21.6%.

For `NCCCCCCS[C@H]1O[C@H](CO)[C@@H](O)[C@H](O)[C@@H]1O[C@H]1O[C@H](CO)[C@@H](O)[C@H](O)[C@@H]1O`, the Activity is given as 21.6%.

Regarding `CNCCCCCCS[C@H]1O[C@H](CO)[C@@H](O)[C@H](O)[C@@H]1O`, the Activity is 0%.

With `NCCCCCCS[C@H]1O[C@H](COC(N)=O)[C@@H](O)[C@H](O)[C@@H]1O`, the Activity is on record as 102.9%.

Turning to `NCCCCCCS[C@@H]1O[C@H](CO)[C@@H](O)[C@H](O)[C@H]1O`, the Activity is on record as 43.8%.

As to `Nc1ccc(O[C@H]2O[C@H](CO)[C@@H](O)[C@H](O)[C@@H]2O)cc1`, the Activity was determined as 2.9%.

Turning to `NCCCCCCCS[C@H]1O[C@H](CO)[C@@H](O)[C@H](O)[C@@H]1O`, the Activity was 14.8%.

As to `NCCCCCCS(=O)(=O)[C@H]1O[C@H](CO)[C@@H](O)[C@H](O)[C@@H]1O`, the Activity was 33.3%.

For `NCCCCCCS[C@@H]1O[C@H](CO)[C@H](O)[C@@H](O)[C@@H]1O`, the Activity is given as 75.2%.

As to `CC(=O)N[C@@H]1[C@@H](O)[C@H](O)[C@@H](CO)O[C@H]1SCCCCCCN`, the Activity is reported as 36.3%.

For `NCCCCCCC(=O)NCCCCCCS[C@H]1O[C@H](CO)[C@@H](O)[C@H](O)[C@@H]1O`, the Activity stood at 47.1%.

In the case of `NCCCCCCS[C@H]1O[C@H](CO)[C@@H](O)[C@H](O)[C@@H]1O`, the Activity is recorded as 40.8%.

As to `NCCCCS[C@H]1O[C@H](CO)[C@@H](O)[C@H](O)[C@@H]1O`, the Activity was 0%.

Consider `CN(C)CCCCCCS[C@H]1O[C@H](CO)[C@@H](O)[C@H](O)[C@@H]1O`, for which the Activity is 0%.

For `NCCCCCCO[C@H]1O[C@H](CO)[C@@H](O)[C@H](O)[C@@H]1O`, the Activity is 23.3%.

For `NCCCCCCCC(=O)N[C@@H]1O[C@H](CO)[C@@H](O)[C@H](O)[C@@H]1O`, the Activity amounted to 22.4%.

Regarding `NCc1ccc(O[C@H]2O[C@H](CO)[C@@H](O)[C@H](O)[C@@H]2O)cc1`, the Activity is 6.4%.

With `NCCCCCCO[C@@H]1O[C@H](CO)[C@@H](O)[C@H](O)[C@H]1O`, the Activity is 23.3%.

For `NCCCCCCSCC(O)CO` (configuration not stated), the Activity was found to be 6.9%.

Consider `NCCCCCCS[C@H]1O[C@H](CO)[C@@H](O)[C@H](O[C@H]2O[C@H](CO)[C@@H](O)[C@H](O)[C@@H]2O)[C@@H]1O`, for which the Activity is reported as 15.7%.

As to `NCc1ccc(CS[C@H]2O[C@H](CO)[C@@H](O)[C@H](O)[C@@H]2O)cc1`, the Activity was found to be 9.2%.

For `CSCCCCCCN`, the Activity is given as 24.8%.

In the case of `NCCCCCCS[C@@H]1O[C@H](CO)[C@@H](O)[C@H](O)[C@@H]1O[C@H]1O[C@H](CO)[C@@H](O)[C@H](O)[C@@H]1O`, the Activity is 0%.

With `NCc1ccccc1O[C@H]1O[C@H](CO)[C@@H](O)[C@H](O)[C@@H]1O`, the Activity was 0%.

On to `NCCCCCCS[C@H]1O[C@H](CO)[C@@H](OC(N)=O)[C@H](O)[C@@H]1O`, for which the Activity is 64.2%.

Regarding `NCCCCCC(=O)N[C@@H]1O[C@H](CO)[C@@H](O)[C@H](O)[C@@H]1O`, the Activity stood at 2.6%.

Regarding `C[N+](C)(C)CCCCCCS[C@H]1O[C@H](CO)[C@@H](O)[C@H](O)[C@@H]1O.[I-]`, the Activity is recorded as 0%.

Turning to `CCCCCCCS[C@H]1O[C@H](CO)[C@@H](O)[C@H](O)[C@@H]1O`, the Activity is 0%.

Turning to `N[C@@H]1O[C@H](CO)[C@@H](O)[C@H](O)[C@@H]1O`, the Activity is 0%.

For the compound `NCCCCCCS[C@@H]1O[C@H](CO)[C@@H](O)[C@H](O)[C@@H]1O`, the Activity was found to be 80%.

`NCCCCCCS[C@H]1O[C@H](CO)[C@H](O)[C@@H](O)[C@@H]1O`: the Activity worked out at 63.7%.

For `O=C([O-])CCCCCS[C@H]1O[C@H](CO)[C@@H](O)[C@H](O)[C@@H]1O.[Na+]`, the Activity amounted to 0%.

For `Nc1ccc(CS[C@H]2O[C@H](CO)[C@@H](O)[C@H](O)[C@@H]2O)cc1`, the Activity amounted to 0%.

Take `NCCCCCCS[C@H]1O[C@H](CO)[C@@H](O[C@H]2O[C@H](CO)[C@@H](O)[C@H](O)[C@@H]2O)[C@H](O)[C@@H]1O`: the Activity was found to be 37.3%.

The record behind these values is ChEMBL document CHEMBL3244309, “Structure-activity relationships of aminoalkyl and -aryl glycosides having insulin-like activity” (1978).
